Experimental data collected from several papers.
Each line is one published result; the experiments were not run side by side.
Target: Serine/threonine-protein kinase PLK3 (PLK3, Homo sapiens, UniProt Q9H4B4)

CNC(=O)Nc1ccc2c(c1)[C@@]1(CC2)OC(=O)N(CC(=O)N(Cc2ccc(F)cc2)[C@@H](C)C(F)(F)F)C1=O
remaining binding (cell-free assay; competition with immobilised ligand; 1 µM): 84%

Cc1cc(NC(=O)c2cccc3cc(-c4cccc5[nH]nc(N)c45)ccc23)ccc1F
activity vs control (enzyme activity; inhibitor; 0.1 µM): 92%

COc1cc2c(Nc3ccc(Br)cc3F)ncnc2cc1OCC1CCN(C)CC1
remaining signal (cell-free assay; 0.5 µM): 95%

Cc1ccc(Nc2nccc(N(C)c3ccc4c(C)n(C)nc4c3)n2)cc1S(N)(=O)=O
inhibition (enzyme activity; inhibitor; 10 µM): -9%

CCS(=O)(=O)c1cc2cc(C[C@@](O)(CC(C)(C)c3ccc(F)cc3C(N)=O)C(F)(F)F)[nH]c2cn1
remaining binding (cell-free assay; competition with immobilised ligand; 1 µM): 99%

Nc1ncnc2occ(-c3ccc(NC(=O)Nc4cc(C(F)(F)F)ccc4F)cc3)c12
remaining signal (cell-free assay; inhibitor; 20 µM): 0.05%

Cc1ccc(NC(=O)c2ccc(C)c(C(F)(F)F)c2)cc1C#Cc1nn(C2CCC(O)CC2)c2ncnc(N)c12 (stereo not shown)
remaining signal (cell-free assay; 10 µM): 93%

COc1cc(-c2cc(-c3ccc(N4CCNCC4)cc3)cnc2C)cc(OC)c1OC
inhibition (enzyme activity; inhibitor; 1 µM): 1%

CNC(=O)c1cc(Oc2ccc(NC(=O)Nc3ccc(Cl)c(C(F)(F)F)c3)cc2)ccn1
inhibition (enzyme activity; inhibitor; 0.3 µM): -12%

COc1cc2ncnc(Nc3ccc(Oc4ccccc4)c(C)c3C)c2cc1OC
inhibition (enzyme activity; inhibitor; 1 µM): -16%

CCOc1cc(-c2nncn2C)ccc1Nc1ncc2cc(C)nc(NCC(C)(C)C)c2n1
inhibition (enzyme activity; inhibitor; FRET; 1 µM): 19%

CN([C@@H]1CCc2c(CC(=O)O)c3cc(S(C)(=O)=O)ccc3n2C1)S(=O)(=O)c1ccc(F)cc1
remaining binding (cell-free assay; competition with immobilised ligand; 1 µM): 70%

O=C1Nc2ccc(Cl)cc2C1=Cc1cc(Cl)c(O)c(Cl)c1
remaining signal (cell-free assay; 0.5 µM): 98.2%

O=C(CSc1nc2nccnc2c(=O)n1CCc1ccccc1)Nc1nccs1
inhibition (enzyme activity; inhibitor; 10 µM): 4%

Cc1ccc(C(=O)Nc2ccc(CN3CCN(C)CC3)c(C(F)(F)F)c2)cc1C#Cc1cnc2cccnn12
remaining activity (enzyme activity; inhibitor; 23.5 nM): 89%

COc1ccc2c(O[C@@H]3C[C@H]4C(=O)N[C@]5(C(=O)O)CC5/C=C\CCCCC[C@H](NC(=O)OC5CCCC5)C(=O)N4C3)cc(-c3csc(NC(=O)C(C)C)n3)nc2c1C (stereo partly shown)
remaining binding (cell-free assay; competition with immobilised ligand; 1 µM): 79%

CC(C)(C)c1nc2c(s1)c1nc(N)ncc1c1ccc(NS(=O)(=O)c3c(F)cccc3F)c(F)c12
remaining activity (enzyme activity; inhibitor; radiometric; 1 µM): 91%

CCOC(=O)c1cc2cc(-c3cc(C(=O)NCc4ccc(C(=O)O)cc4)nn3C)ccc2[nH]1
remaining binding (cell-free assay; competition with immobilised ligand; 0.1 µM): 70%

Cc1sc(C(=O)NC2COC2)cc1-n1cc(NC(=O)Nc2c(F)cccc2Cl)cn1
remaining activity (enzyme activity; inhibitor; 10 µM): 102%

N#CC1(c2ccccn2)CCN(Cc2cc(C(=O)N3CCCC3)c(=O)n3ccccc23)CC1
remaining binding (cell-free assay; competition with immobilised ligand; 1 µM): 100%

O=C1NC(=O)c2cc(Nc3ccc(F)cc3)c(Nc3ccc(F)cc3)cc21
remaining signal (cell-free assay; 0.5 µM): 98%

CCCOc1ccc([C@H]2[C@H](C(=O)O)[C@@H](c3ccc4c(c3)OCO4)CN2CC(=O)Nc2c(CC)cccc2CC)cc1
remaining binding (cell-free assay; competition with immobilised ligand; 1 µM): 83%

CCN(CC)CCNC(=O)c1c(C)[nH]c(/C=C2\C(=O)Nc3ccc(F)cc32)c1C
inhibition (enzyme activity; inhibitor; 0.3 µM): -10%

O=C1NC(c2ccccn2)Sc2ccccc21 (stereo not shown)
remaining binding (cell-free assay; competition with immobilised ligand; 1 µM): 88%

Cc1ccc(C(=O)NCc2ccsc2)cc1C#Cc1cn(C(C)C)c2ncnc(N)c12
activity vs control (enzyme activity; inhibitor; 1 µM): 118%
